Data set [1] is described as follows: Cytotoxicity against African green monkey Vero cells. In kind it is cell-based. To be noted: chlorocebus sabaeus.
The nature of data set [2]: Cytotoxicity against human CEM cells. It counts as cell-based. The settings on record: CEM (CCRF-CEM) cells.
Data set [3] can be described thus: Cytotoxicity against human PBMC. In kind it is cell-based.
In data set [4] the test system is Human immunodeficiency virus 1. The data set can be described thus: Antiviral activity against Human immunodeficiency virus 1 LAI infected in human PBMC. It counts as functional, organism-based. The settings on record: Human immunodeficiency virus 1, M:B_Lai. In outline:
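HIV-1 LAI replication in primary human peripheral blood mononuclear cells, with AZT as positive control.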

The nature of data set [5]: Cytotoxicity against human HuH7 cells assessed as reduction in rRNA levels at 120 hrs by RT-PCR analysis. It counts as cell-based, Huh-7.
The next data set deals with Hepatitis C virus. Nature of the data set: Antiviral activity against Hepatitis C virus infected in human HuH7 cells. It counts as functional, organism-based, Hepacivirus hominis. The settings on record: Huh-7. The procedure, abridged:
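Subgenomic HCV replicon in Huh7 cells; HCV RNA extracted and amplified to measure inhibition of replication, with cytotoxicity determined in the same cells at the same time.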

Usually CC50 stands for the concentration that lowers cell viability or growth by half. Broadly, the EC50 is the midpoint of the concentration-response curve. The term EC90 denotes the point of the concentration-response curve where the effect stands at 90%. On to `Nc1ncnc2c1c1c(=O)[nH]c(S)nc1n2[C@@H]1O[C@H](CO)[C@@H](O)[C@H]1O`, for which the 50% cytotoxic concentration (CC50) in data set [1] was 43.1 µM; in data set [2], 8.2 µM; in data set [3], 2.9 µM. Besides, the 50% effective concentration (EC50) is 9.6 µM in data set [4] and > 10 µM with Hepatitis C virus. Moreover, the EC90 in data set [4] is 30.2 µM; in the data set with Hepatitis C virus it was > 10 µM. Further, the CC50 at 120 h in data set [5] was > 10 µM.

On to `C[C@@]1(O)[C@H](O)[C@@H](CO)O[C@H]1n1c2ncnc(N)c2c2c(=O)[nH]c(S)nc21`, for which the CC50 in data set [1], in data set [2] and in data set [3] was > 100 µM in each case. Also, the values for the EC50 (in data set [4]; with Hepatitis C virus) were > 100 µM and > 10 µM, respectively. Also, the 90% effect concentration (EC90) in data set [4] was > 100 µM; in the data set on Hepatitis C virus it was > 10 µM. The CC50 at 120 h in data set [5] is > 10 µM.

Consider `C[C@@]1(O)[C@H](O)[C@@H](CO)O[C@H]1n1c2ncnc(N)c2c2c(N)ncnc21`, for which the cytotoxic concentration (CC50) in data set [1], in data set [2] and in data set [3] was > 100 µM throughout. For the same compound, the concentration giving a half-maximal response (EC50) in data set [4] is ≥ 100 µM; in the data set on Hepatitis C virus it was > 10 µM. Besides, the EC90 in data set [4] is ≥ 100 µM; in the data set on Hepatitis C virus, > 10 µM. The CC50 at 120 h in data set [5] was > 10 µM.

As to `Nc1nc2c(c(=O)[nH]1)c1c(N)ncnc1n2[C@@H]1O[C@H](CO)[C@@H](O)[C@H]1O`, the figures for the cytotoxic concentration (CC50) in data set [1], in data set [2] and in data set [3] were 63.1 µM, 20.2 µM and 3.1 µM, respectively. Besides, the concentration for a half-maximal effect (EC50) in data set [4] stood at 9.4 µM; with Hepatitis C virus, 3 µM. In addition, the values for the 90% effect concentration (EC90) (in data set [4]; in the data set with Hepatitis C virus) were 24 µM and 22.5 µM, respectively. Further, the CC50 at 120 h in data set [5] was < 10 µM.

In the case of `C[C@@]1(O)[C@H](O)[C@@H](CO)O[C@H]1n1c2ncnc(N)c2c2c(=O)[nH]c(N)nc21`, the figures for the CC50 in data set [1], in data set [2] and in data set [3] were > 100 µM, 36.5 µM and 92.1 µM, respectively. Moreover, the concentration for a half-maximal effect (EC50) in data set [4] came out at 3.3 µM; with Hepatitis C virus, 3 µM. In addition, the concentration for an effect of 90% (EC90) was > 100 µM in data set [4] and 17.9 µM with Hepatitis C virus. Moreover, the CC50 at 120 h in data set [5] came out at 3 µM.

Turning to `CCOC(=O)[C@H](C)NP(=O)(OC[C@H]1O[C@@H](n2c3ncnc(N)c3c3c(N)ncnc32)[C@](C)(O)[C@@H]1O)Oc1ccccc1` (stereo partly specified), the half-maximal cytotoxic concentration (CC50) at 120 h in data set [5] is > 10 µM. In addition, in the data set with Hepatitis C virus, the concentration for a half-maximal effect (EC50) was > 10 µM and the EC90 is > 10 µM.

In the case of `C[C@@]1(O)[C@H](O)[C@@H](CO)O[C@H]1n1c2ncnc(N)c2c2c(=O)[nH]c(=O)[nH]c21`, the CC50 in data set [1], in data set [2] and in data set [3] was > 100 µM throughout. Also, the EC50 in data set [4] was > 100 µM; in the data set on Hepatitis C virus, > 10 µM. The EC90 in data set [4] was > 100 µM; in the data set with Hepatitis C virus it was > 10 µM. The CC50 at 120 h in data set [5] was > 10 µM.

For `Nc1ncnc2c1c1c(N)ncnc1n2[C@@H]1O[C@H](CO)[C@@H](O)[C@H]1O`, the CC50 was determined as 82.5 µM in data set [1], 29.5 µM in data set [2] and 53.8 µM in data set [3]. The results for the EC50 (in data set [4]; in the data set with Hepatitis C virus) were > 100 µM and > 10 µM, respectively. The 90% effect concentration (EC90) in data set [4] was > 100 µM; with Hepatitis C virus, > 10 µM. Besides, the CC50 at 120 h in data set [5] is > 10 µM.

Consider `Cc1cn([C@H]2C[C@H](N=[N+]=[N-])[C@@H](CO)O2)c(=O)[nH]c1=O` [ZIDOVUDINE], for which the CC50 in data set [1] was 53 µM; in data set [2] it was 14.3 µM; in data set [3] it was > 100 µM. Moreover, the EC90 in data set [4] was 0.028 µM; with Hepatitis C virus it was > 10 µM. Also, in data set [5], the cytotoxic concentration (CC50) at 120 h is > 10 µM. In addition, the EC50 with Hepatitis C virus is > 10 µM.
